Reference: PubChem BioAssay AID1885 (Broad Institute, 2009)
The campaign covered roughly 300,000 compounds. About 4,400 (1.5%) were called active. The sample holds actives, similar compounds and a random draw of the others, so the mix is not that of the screen.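 How the source made its calls: active means mean inhibition across valid replicates above about 55% (limit read from the data); inconclusive means mean below that limit but half or more replicates reach it; inactive means mean below it, under half of replicates reach it.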

Assay: Trypanosoma cruzi replication blockers in host cells – luminescence, NIH3T3 host cells, primary screen (AID 1885);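 further: signal also drops with host cell toxicity which is not excluded here; 0% = plate median of DMSO wells and 100% = zero luminescence signal; higher percent means less beta-gal luminescence so fewer parasites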
Settings: T. cruzi beta-gal in NIH3T3, luminescence, 90 h; stronger effect = higher value; concentration not given here
Outline: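 System: NIH/3T3 fibroblasts plus reporter T. cruzi. Medium: DMEM plus 2% FBS. Probe or stimulus: 5000 reporter trypomastigotes per well. Compound: single 50 nL compound addition per well in DMSO. Incubation: co-culture of at least 90 h after 3 h attachment. Detection: GalScreen β-gal luminescence, detergent lysis, 60 min. Evaluation: parasite load inhibition, %.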
In the case of `CCC(=O)Nc1ccc2nn(-c3ccc(F)cc3)nc2c1`, the inhibition is reported as 55.3% (active). For `Cc1cccc2cc(CN(Cc3cccs3)C(=S)NCc3ccco3)c(=O)[nH]c12`, the inhibition was 18.3% (inactive). In the case of `O=C(NCc1ccncc1)c1ccc(NS(=O)(=O)c2cccc([N+](=O)[O-])c2)cc1`, the inhibition is reported as -11.6% (inactive). In the case of `COC(=O)c1cc(-c2cccs2)nc2ccccc12`, the inhibition is reported as 5.51% (inactive). With `Cc1nnc(N/N=C/C2CC=CCC2)[nH]c1=O` (stereo unspecified) the inhibition was 0.195% (inactive). In the case of `Cc1ccc(S(=O)(=O)NCCC(=O)NC2CCN(Cc3ccccc3)CC2)cc1`, the inhibition is reported as 38% (inactive). For `O=C(CN1CCN(S(=O)(=O)c2ccc(F)cc2)CC1)Nc1ccccc1F`, the inhibition was 4.08% (inactive). With `Cc1cccc(CN2CCC(CNC(=O)Nc3ccc(F)c(Cl)c3)CC2)c1` the inhibition was 46.2% (inactive). For `COc1ccc(CCNC(=O)CS(=O)(=O)Cc2nc(-c3ccc(C)cc3)oc2C)cc1OC`, the inhibition was 5.37% (inactive). For `Cc1ccc2nc(N(CCN(C)C)C(=O)C3=COCCO3)sc2c1`, the inhibition was 53% (inactive). With `Cc1c(NC(=O)CSc2nnnn2-c2ccc(C(=O)O)cc2)c(=O)n(-c2ccccc2)n1C` the inhibition was -12.6% (inactive). With `CC1=C/C(=N\OS(=O)(=O)c2ccccc2)C=CC1=O` the inhibition was 68.7% (active). In the case of `CC1CCN(C(=O)c2cccc(S(=O)(=O)N3CCCc4ccccc43)c2)CC1`, the inhibition is reported as 12.1% (inactive). In the case of `Cc1n[nH]c(=O)c2c(NC(=O)COC(=O)c3ncc(Cl)c(Cl)c3Cl)oc(C)c12`, the inhibition is reported as -10.3% (inactive). In the case of `CCCCCCc1cc2cc(-c3nnc(-c4ccccc4)o3)c(=O)oc2cc1O`, the inhibition is reported as 0.529% (inactive). In the case of `COc1ccc2cc(S(=O)(=O)Nc3ccccn3)ccc2c1`, the inhibition is reported as 4.63% (inactive). In the case of `Cn1c(=O)n(C)c2cc(NS(=O)(=O)c3ccc(F)cc3)ccc21`, the inhibition is reported as 2.2% (inactive). For `Cc1cc(OCC(=O)NC2CCN(C)CC2)ccc1[N+](=O)[O-]`, the inhibition was 49.2% (inactive). In the case of `O=C(O)CCn1c(O)c(C=C2N=c3ccccc3=N2)sc1=S`, the inhibition is reported as -24.7% (inactive). With `C=CCOc1ccc(/C=C/C(=O)OCC(=O)NCC2CCCO2)cc1` (stereo unspecified) the inhibition was -9.89% (inactive). For `CCCn1c(C2CCCN2c2nc(-c3ccc(OC)cc3)cs2)nc2ccccc21` (stereo unspecified), the inhibition was -7.75% (inactive). In the case of `O=C(N/N=C/c1sc(N2CCCCC2)nc1-c1cccs1)c1cccnc1`, the inhibition is reported as 65% (active). For `CCCCCOc1ccc(CSC2=NCCN2)cc1[N+](=O)[O-]`, the inhibition was 59.6% (active). In the case of `CNC(=O)C(=O)N/N=C/c1ccccn1`, the inhibition is reported as -8.15% (inactive). For `N#Cc1cc([N+](=O)[O-])ccc1Oc1cccc(/C=N/NC(=O)c2ccc(Cl)cc2)c1`, the inhibition was 74.5% (active). With `COc1ccc(C(CNC(=O)c2cccc(NS(=O)(=O)c3ccc(C)c(F)c3)c2)N2CCCC2)cc1` (stereo unspecified) the inhibition was -13.1% (inactive). In the case of `Fc1ccccc1N=C1Nc2cccc3cccc1c23`, the inhibition is reported as -4.12% (inactive). With `O=C(CC1SC(N2CCCC2)=NC1=O)Nc1ccc(C(=O)NCCc2ccc(F)cc2)cc1` (stereo unspecified) the inhibition was -6.73% (inactive). For `COc1ccc(C(=O)/C=C/c2ccc(-c3ccccc3)cc2)cc1CSCC(=O)O`, the inhibition was -21% (inactive). In the case of `S=C(NCc1ccc(Cl)cc1)NC1CCCCC1`, the inhibition is reported as 10.1% (inactive). In the case of `Cc1csc(NC(=O)C2=COCCO2)n1`, the inhibition is reported as -7.78% (inactive). For `Cc1cccc(C(=O)NCCCN(C)CCCNC(=O)c2cccc(C)c2)c1`, the inhibition was 66.4% (active). With `CN(C)CCCCCN(C)Cc1cc2ccccc2o1` the inhibition was 69.5% (active). In the case of `N=c1c2c(-c3ccccc3)c(-c3ccccc3)n(Cc3ccccc3)c2ncn1CCCO`, the inhibition is reported as 70.5% (active). In the case of `Oc1ccc(/C=N/NC2=NCCCCC2)c(O)c1`, the inhibition is reported as -40.4% (inactive). For `Cc1nc(/N=C(\N)NC(=O)NC2CCCCC2)nc2ccccc12`, the inhibition was 10.4% (inactive). For `Cc1ccc(S(=O)(=O)CCC(=O)Nc2nnc(CC(C)C)s2)cc1`, the inhibition was -32% (inactive). For `CC(C)(C)c1ccc(C(=O)NCCn2c(N)c(C#N)c3nc4ccccc4nc32)cc1`, the inhibition was -43.8% (inactive). For `CC1=C(C(=O)OC2CCCCC2)C(c2cccnc2)n2ncnc2N1` (stereo unspecified), the inhibition was 61.7% (active). For `Cc1cc(/C=N/NC(=O)c2cccnc2)c(C)n1CC(C)C`, the inhibition was -5.46% (inactive). With `Cc1cccc(C(=O)OC(C)CN2CCCC2)c1` (stereo unspecified) the inhibition was -8.01% (inactive). In the case of `O=C(NCc1ccc(Cl)cc1)C(=O)NCC1CCCN1S(=O)(=O)c1cccs1` (stereo unspecified), the inhibition is reported as 12.8% (inactive). In the case of `O=C(Nc1ccccc1Cl)Nc1cccc2cccnc12`, the inhibition is reported as 3.14% (inactive). For `COC(C[C@@H]1O[C@@H]1C(=O)[C@@H](C)OCc1ccccc1)OC`, the inhibition was 3.07% (inactive). With `O=C(C1=C[C@H](C2CC2)C[C@H](OCc2ccc(CO)cc2)O1)N1CCN(Cc2ccccc2)CC1` the inhibition was 59.7% (active). In the case of `O=C(CCc1ccccc1)Nc1ncc([N+](=O)[O-])s1`, the inhibition is reported as 86.1% (active). In the case of `COc1ccccc1C1=Nc2cccc3cccc(c23)N1`, the inhibition is reported as 55% (active). With `Cc1ccc(OCCNC(=O)CCNS(=O)(=O)c2ccc(Br)cc2)cc1` the inhibition was -1.12% (inactive). In the case of `O=C(Cn1cnc2c(cnn2-c2ccccc2)c1=O)NCc1ccccc1`, the inhibition is reported as -38.8% (inactive). With `COc1ccc(C(CNC(=O)c2ccc(S(=O)(=O)Nc3ccccc3C)cc2)N2CCOCC2)cc1` (stereo unspecified) the inhibition was -0.159% (inactive). In the case of `COc1ccccc1NC(=O)C(C)OC(=O)c1ccc(-n2cnnn2)cc1` (stereo unspecified), the inhibition is reported as -5.21% (inactive). With `CCc1ccccc1NC(=O)CN(c1ccc(OC)cc1OC)S(=O)(=O)c1ccccc1[N+](=O)[O-]` the inhibition was 58.4% (active). In the case of `CN(CC(=O)Nc1ccc(S(=O)(=O)N2CCCC2)cc1)Cc1ccc(Cl)c(Cl)c1`, the inhibition is reported as 55.8% (active). With `CC(=O)CC(CC(=O)NC1CCCCC1)c1ccccc1` (stereo unspecified) the inhibition was -21.8% (inactive). With `CSCCC(NC(=O)COc1ccccc1)C(=O)OCCOc1ccc(F)cc1` (stereo unspecified) the inhibition was -11.5% (inactive). For `Cc1nc2ccccc2n1CC(=O)N/N=C/c1cccnc1`, the inhibition was -15.1% (inactive). With `Cc1ccc(-c2cn(S(=O)(=O)c3cccc([N+](=O)[O-])c3)nc2N)cc1` the inhibition was 63.5% (active). With `CCC1CCC/C1=N\NC(=O)c1ccc(Cl)cc1` (stereo unspecified) the inhibition was -10.7% (inactive). With `O=C(CSc1ncn[nH]1)N/N=C/c1ccc(F)cc1` the inhibition was -12.6% (inactive). In the case of `O=C(Nc1ccc(Sc2ccc(Br)cc2)cc1)c1ccco1`, the inhibition is reported as -17.4% (inactive). In the case of `CCOC(=O)N1CCN(C(c2cccnc2)c2ccc3cccnc3c2O)CC1` (stereo unspecified), the inhibition is reported as 30.1% (inactive). With `CSc1ccccc1NC(=O)C(C)N1C(=O)c2ccccc2S1(=O)=O` (stereo unspecified) the inhibition was -1.05% (inactive). For `COC(=O)C1=C(C)Nc2ncnn2C1c1ccco1` (stereo unspecified), the inhibition was -1.94% (inactive). With `CCC(C)N(C(=O)Cn1nc(C)c([N+](=O)[O-])c1C)C1CCS(=O)(=O)C1` (stereo unspecified) the inhibition was -2.7% (inactive). For `COCCNc1nc(-c2ccccc2)nc2c1oc1ccccc12`, the inhibition was 36.8% (inactive). With `Cc1ccc(S(=O)(=O)c2c[nH]c3ccc(Cl)cc3c2=O)cc1` the inhibition was 5.53% (inactive). In the case of `Cc1cccc(NC(=O)c2cc([N+](=O)[O-])ccc2N2CCN(C)CC2)c1`, the inhibition is reported as 2.53% (inactive). With `CCc1c(C)nc2c(-c3ccccc3)c(C)nn2c1Nc1ccc(NC(C)=O)cc1` the inhibition was 54.5% (active). With `CCN1CCN(c2ccc(S(=O)(=O)N3CCCCC3)cc2NC(=O)Cc2c(Cl)cccc2Cl)CC1` the inhibition was 65.7% (active). For `COc1ccccc1OCCn1c(SCC(N)=O)nc2ccccc21`, the inhibition was -6.95% (inactive). In the case of `COc1cccc(CNCCc2c[nH]c3ccccc23)c1OCc1ccccc1F`, the inhibition is reported as 39.3% (inactive). With `O=C(Nc1cccc(Br)c1)c1ccc2snnc2c1` the inhibition was 10.3% (inactive). For `Cc1cc(OCCCN2CCN(Cc3ccccc3)CC2)ccc1[N+](=O)[O-]`, the inhibition was 55.7% (active). In the case of `CC(=O)c1cc(CN2CCC(n3nccc3NC(=O)c3ccccc3Cl)CC2)cs1`, the inhibition is reported as 9.08% (inactive). In the case of `COc1ccc(C2c3[nH]c4ccccc4c3C[C@H]3C(=O)N(CC(C)C)CC(=O)N23)c(OC)c1` (stereo partly specified), the inhibition is reported as 9.19% (inactive). For `c1ccc(CCc2nc(-c3ccncc3)no2)cc1`, the inhibition was -6.81% (inactive). With `N#Cc1ccccc1NC(=O)COc1c(Br)cc(Br)c2cccnc12` the inhibition was -12.8% (inactive). With `O=[N+]([O-])c1ccc2oc(-c3cccc(O)c3)nc2c1` the inhibition was -23.1% (inactive). With `Cc1ccccc1-n1c(SCC(=O)NCc2cccs2)nnc1-c1ccncc1` the inhibition was 9.95% (inactive). In the case of `O=C(O)c1ccn(COc2ccc(Br)cc2)n1`, the inhibition is reported as -13.4% (inactive). For `Cc1nc(N2CCC(C)CC2)c2c(C)c(C(=O)Nc3cc(F)ccc3C)sc2n1`, the inhibition was 49.5% (inactive). In the case of `CC(=O)c1sc(N/N=C\c2ccc(C)cc2)nc1C`, the inhibition is reported as -6.96% (inactive). With `CN1C(C(=O)NCC2CC2)CC2Cn3c(nc4ccccc43)C21` (stereo unspecified) the inhibition was -19% (inactive). For `O=C(NC(Cc1ccccc1)C(=O)N1CCCC(C(F)(F)F)C1)c1ccccc1` (stereo unspecified), the inhibition was -16.5% (inactive). With `C=CCOc1cccc(CNCc2cccnc2)c1` the inhibition was 17.4% (inactive). With `COc1ccc(C(=O)CN2C(=O)NC3(CCc4ccccc43)C2=O)c(OC)c1` (stereo unspecified) the inhibition was 1.63% (inactive). In the case of `COc1ccccc1C(c1nnnn1C(C)(C)C)N1CCN(Cc2ccccc2)CC1` (stereo unspecified), the inhibition is reported as -3.59% (inactive). In the case of `COc1ccc(S(=O)(=O)N2CCSCC2)cc1`, the inhibition is reported as 5.81% (inactive). With `COc1ccc(CNc2cc(C)cc(C)c2)cc1OC` the inhibition was -0.404% (inactive). In the case of `Cc1ccc(NC(=O)Nc2cccc(C(F)(F)F)c2)nc1`, the inhibition is reported as 11.1% (inactive). With `O=c1[nH]c(N2CCOCC2)nc2ccccc12` the inhibition was -3.83% (inactive).
